Bioassay records as filed in PubChem.
A3A deaminase: inhibitors of human APOBEC3A DNA deaminase; recombinant A3A, FAM/TAMRA ssDNA deamination fluorescence; inhibition, % at 20 µM; 330,000 compounds, 0.41% hits; AID 493011;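 active means at least 40% inhibition at 20 µM here, with at most 30% in a related deaminase screen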
p-CIP stab down: p/CIP protein destabilization; decrease of EGFP signal, % at 10 µM; 290,000 compounds, 0.01% hits; F442A p/CIP-EGFP cells, EGFP fluorescence, 16 h; AID 1984;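 active means EGFP signal decrease of at least 30% at 10 µM or well 3 SD below plate mean, unless failing retest; inactive means the rest, including hits failing retest or dose response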
TbMetRS inhib: blocks T. brucei methionyl-tRNA synthetase activity. purified T. brucei MetRS, ATP depletion, Kinase-Glo luminescence. inhibition, % at 11.9 µM. 360,000 compounds, 0.4% hits. AID 624268;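 active means inhibition above a per-plate cutoff of the control wells' mean inhibition plus 3 SD, cut at about 5.5% in these data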
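Test system: purified T. brucei MetRS enzyme. Also added: ATP, methionine and E. coli bulk tRNA substrates. Compound: 11.9 µM single point. Schedule: 15 min enzyme-compound preincubation, 2 h reaction, 10 min detection, 25 °C. Signal: luciferase luminescence of residual ATP, Kinase-Glo. Evaluation: percent inhibition versus plate control medians. Controls: DMSO wells, low control.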
A3G deaminase: blocks human APOBEC3G single-stranded DNA deamination | Q9HC16 | recombinant A3G, ssDNA deamination FAM/TAMRA fluorescence | inhibition, % at 20 µM | 330,000 compounds, 0.28% hits | AID 493012;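 active means inhibition of at least 40% at 20 µM, with no more than 30% in the related APOBEC3A deaminase screen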
Target sequence (Q9HC16 whole entry, looked up): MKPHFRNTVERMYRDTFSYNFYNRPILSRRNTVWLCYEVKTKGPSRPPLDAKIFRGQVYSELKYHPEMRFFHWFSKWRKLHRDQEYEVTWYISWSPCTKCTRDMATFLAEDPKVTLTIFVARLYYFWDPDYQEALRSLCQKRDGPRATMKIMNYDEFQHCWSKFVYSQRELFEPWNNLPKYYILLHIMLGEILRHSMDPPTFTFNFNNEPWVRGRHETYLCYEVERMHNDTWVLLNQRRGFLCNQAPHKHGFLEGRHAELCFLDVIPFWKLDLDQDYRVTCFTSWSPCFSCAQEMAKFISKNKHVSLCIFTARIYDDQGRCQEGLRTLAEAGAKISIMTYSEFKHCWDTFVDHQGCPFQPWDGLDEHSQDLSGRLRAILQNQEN
PHOSPHO1 inh: inhibitors of human PHOSPHO1 phosphatase; Q8TCT1; 290,000 compounds, 1.1% hits; recombinant PHOSPHO1, absorbance phosphatase assay; AID 1565; inhibition, % at 13.3 µM; in the data active means inhibition above about 60%
Target sequence (Q8TCT1 whole entry, looked up): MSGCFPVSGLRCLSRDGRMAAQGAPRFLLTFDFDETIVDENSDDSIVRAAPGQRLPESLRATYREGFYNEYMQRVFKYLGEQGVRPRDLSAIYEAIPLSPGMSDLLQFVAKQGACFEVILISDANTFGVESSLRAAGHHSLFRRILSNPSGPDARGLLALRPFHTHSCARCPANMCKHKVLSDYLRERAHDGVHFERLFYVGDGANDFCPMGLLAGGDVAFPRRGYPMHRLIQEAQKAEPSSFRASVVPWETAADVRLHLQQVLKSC
A number is an active result. Hits are enriched below; roughly 1.8% of the tested compounds scored in any of these assays.

Screening O=C1NC(=S)S/C1=C1\Sc2ccccc2N1CCCS(=O)(=O)O returned A3A deaminase inactive, p-CIP stab down inactive, TbMetRS inhib inactive, A3G deaminase inactive and PHOSPHO1 inh 72.
For COc1ccc(NC(=O)c2cc3c(CO)cnc(C)c3oc2=Nc2cccc(F)c2)c(OC)c1 the results were A3A deaminase inactive, p-CIP stab down inactive, TbMetRS inhib inactive, A3G deaminase inactive and PHOSPHO1 inh inactive.
Cc1ccc(/C=N/Nc2cc(C)nc(NCc3ccccc3)n2)cc1 was read as A3A deaminase inactive, p-CIP stab down inactive, TbMetRS inhib inactive, A3G deaminase inactive and PHOSPHO1 inh inactive.
For Cc1ccc(C)c(-n2c(-c3ccncc3)n[nH]c2=S)c1 the results were A3A deaminase inactive, p-CIP stab down inactive, TbMetRS inhib inactive, A3G deaminase inactive and PHOSPHO1 inh inactive.
`CCN(CC)CCN(C(=O)c1ccc(C(C)=O)cc1)c1nc2ccc(Cl)cc2s1` gave A3A deaminase inactive, p-CIP stab down inactive, TbMetRS inhib inactive, A3G deaminase inactive and PHOSPHO1 inh inactive.
`COc1ccc(OC)c(S(=O)(=O)Nc2c(NC3CCCCC3)c3ccccc3oc2=O)c1` gave A3A deaminase inactive, p-CIP stab down inactive, TbMetRS inhib inactive, A3G deaminase inactive and PHOSPHO1 inh inactive.
Nc1[nH]c(=O)[nH]c(=O)c1N=Cc1ccccc1 was read as TbMetRS inhib inactive.
For CCn1c(-c2ccccc2)c[nH]c1=S the results were A3A deaminase inactive, p-CIP stab down inactive, TbMetRS inhib inactive, A3G deaminase inactive and PHOSPHO1 inh 98.
Screening Cc1ccc(C2(CCNCc3ccc(N(C)C)cc3)CCOC(C(C)C)C2)cc1 (stereo not given) returned A3A deaminase inactive, p-CIP stab down inactive, TbMetRS inhib inactive, A3G deaminase inactive and PHOSPHO1 inh 64.
`CC1(C)Cc2c(oc3ncn4ncnc4c23)CO1` gave A3A deaminase inactive, p-CIP stab down inactive, TbMetRS inhib inactive, A3G deaminase inactive and PHOSPHO1 inh inactive.
Screening COc1ccc(NC(=O)NNC(=O)CCC(=O)Nc2ccccc2Cl)cc1 returned A3A deaminase inactive, p-CIP stab down inactive, TbMetRS inhib inactive, A3G deaminase inactive and PHOSPHO1 inh inactive.
`Nc1cccc2nsnc12` gave A3A deaminase inactive, p-CIP stab down inactive, TbMetRS inhib inactive, A3G deaminase inactive and PHOSPHO1 inh inactive.
Screening CCc1ccc(-n2ccc(=O)c(C(=O)O)n2)cc1 returned A3A deaminase inactive, p-CIP stab down inactive, TbMetRS inhib inactive, A3G deaminase inactive and PHOSPHO1 inh inactive.
COc1ccc(NC(=O)C2c3ccccc3OCC(=O)N2CC(F)(F)F)cc1 (stereo not given) was read as TbMetRS inhib inactive.
Screening C=CCN1C(=O)C(Cc2cccc(Cl)c2)SC1=Nc1ccc(C(=O)O)cc1 (stereo not given) returned A3A deaminase inactive, p-CIP stab down inactive, TbMetRS inhib inactive, A3G deaminase inactive and PHOSPHO1 inh inactive.
`Cc1cc(C)c(S(=O)(=O)N2CCN(C(=O)C3COc4ccccc4O3)CC2)c(C)c1` (stereo not given) gave A3A deaminase inactive, TbMetRS inhib inactive and A3G deaminase inactive.
For CCOC(=O)c1c(N)sc2c1CCS(=O)(=O)C2 the results were A3A deaminase inactive, p-CIP stab down inactive, TbMetRS inhib inactive, A3G deaminase inactive and PHOSPHO1 inh 79.
Screening Oc1[nH]c2ccc(Br)cc2c1N=NC(=S)N1CCOCC1 returned A3A deaminase inactive, p-CIP stab down inactive, TbMetRS inhib inactive, A3G deaminase inactive and PHOSPHO1 inh 92.
Screening S=c1[nH]nc(-c2ccccc2)n1/N=C/c1cccc(Cl)c1 returned A3A deaminase inactive, p-CIP stab down inactive, TbMetRS inhib inactive and A3G deaminase inactive.
CC(=O)c1ccc(NC(=O)CCCN2C(=O)COc3ccc(C)cc32)cc1 was read as A3A deaminase inactive, p-CIP stab down inactive, TbMetRS inhib inactive, A3G deaminase inactive and PHOSPHO1 inh 70.
For COCCNC(=O)c1cc(-c2ccc3c(c2)OCO3)on1 the results were A3A deaminase inactive, p-CIP stab down inactive, TbMetRS inhib inactive, A3G deaminase inactive and PHOSPHO1 inh 69.
O=C(c1ccc(F)cc1)N1CCOCC1 was read as A3A deaminase inactive, p-CIP stab down inactive, TbMetRS inhib inactive, A3G deaminase inactive and PHOSPHO1 inh inactive.
`Cc1cc(C)c2c(=O)n(CC(=O)NCCCN3CCOCC3)sc2n1` gave A3A deaminase inactive, p-CIP stab down inactive, TbMetRS inhib inactive, A3G deaminase 54 and PHOSPHO1 inh inactive.
`O=C(NCCNS(=O)(=O)c1ccccc1)c1cc(OCC(F)(F)F)ccc1OCC(F)(F)F` gave A3A deaminase inactive, p-CIP stab down inactive, TbMetRS inhib inactive, A3G deaminase inactive and PHOSPHO1 inh 62.
For CCOc1ccccc1NC(=O)CN1C(=O)CSC(C)C1=O (stereo not given) the results were A3A deaminase inactive, p-CIP stab down inactive, TbMetRS inhib inactive, A3G deaminase inactive and PHOSPHO1 inh 64.7.
COc1ccc(NC(=S)N2CCN(S(=O)(=O)c3ccc(F)cc3)CC2)cc1 was read as A3A deaminase inactive, p-CIP stab down inactive, TbMetRS inhib inactive, A3G deaminase inactive and PHOSPHO1 inh 66.
For COC(=O)C1=C(N)Oc2cc(C)n(CC3CCCO3)c(=O)c2C1c1ccc(Cl)c(Cl)c1 (stereo not given) the results were A3A deaminase inactive, p-CIP stab down inactive, TbMetRS inhib 38, A3G deaminase inactive and PHOSPHO1 inh inactive.
CC(C)(C)c1ccc(OCC(O)CSc2ncn[nH]2)cc1 (stereo not given) was read as A3A deaminase inactive, p-CIP stab down inactive, TbMetRS inhib inactive, A3G deaminase inactive and PHOSPHO1 inh 80.
Fc1ccc(-c2nn3c(C4COc5ccccc5O4)nnc3s2)cc1 (stereo not given) was read as A3A deaminase inactive, p-CIP stab down inactive, TbMetRS inhib inactive, A3G deaminase inactive and PHOSPHO1 inh 79.
For CCCCOc1ccc(CC2CCC(=O)NC2=O)cc1 (stereo not given) the results were A3A deaminase inactive, p-CIP stab down inactive, TbMetRS inhib inactive, A3G deaminase inactive and PHOSPHO1 inh inactive.
`Cc1cccc(NC(c2ccc(O)cc2)c2ccc3ccc(C)nc3c2O)n1` (stereo not given) gave A3A deaminase inactive, p-CIP stab down inactive, TbMetRS inhib inactive, A3G deaminase inactive and PHOSPHO1 inh 63.
Screening C=CCNC(=S)NNC(=O)c1ccc(OCC(C)C)cc1 returned A3A deaminase inactive, p-CIP stab down inactive, TbMetRS inhib inactive, A3G deaminase inactive and PHOSPHO1 inh 60.
CCN(CC)CCCNc1nc2ccccc2c2[nH]c3ccc(OC)cc3c12 was read as TbMetRS inhib inactive.
Screening c1csc(-c2nn3c(C4COc5ccccc5O4)nnc3s2)c1 (stereo not given) returned A3A deaminase inactive, p-CIP stab down inactive, TbMetRS inhib inactive, A3G deaminase inactive and PHOSPHO1 inh 69.
Screening Cc1c(NC(=O)COC(=O)CSc2ccc(C(N)=O)cc2[N+](=O)[O-])c(=O)n(-c2ccccc2)n1C returned A3A deaminase inactive, p-CIP stab down inactive, TbMetRS inhib inactive, A3G deaminase inactive and PHOSPHO1 inh inactive.
`Cc1ccc(C)c(-n2c(-c3csc(C)c3)n[nH]c2=S)c1` gave A3A deaminase inactive, p-CIP stab down inactive, TbMetRS inhib inactive, A3G deaminase inactive and PHOSPHO1 inh 97.
